Laboratory results reported in PMC5903430 (The international journal of biochemistry & cell biology, 2017).
Values joined by “and” are separate entries in the source; they are usually repeats but may differ in a detail not shown here. Identical values can stand only once. Counter-ions that a name gives are not always drawn. Like-named read-outs stand apart in the source and are kept apart here.

How the values were obtained:
α3β4 and α4β2 AChRs = conditions: 20 μM; ref Glick et al., 2002a; cited from earlier work
hα4β2 AChR = hα4β2 AChR (Homo sapiens, UniProt P17787+P43681); type: cell-based; conditions: for hα4β2/hα3β4 IC50 ratio (selectivity): ratio using hα3β4 data of Arias et al., 2015; for IC50: read-out: IC50 (inhibitory potency)
hα7 AChR = hα7 AChR (Homo sapiens, UniProt P36544); type: cell-based; conditions: for hα7/hα3β4 IC50 ratio (selectivity): ratio using hα3β4 data of Arias et al., 2015
[1] = system: MHb (VI) neurons (endogenous α3β4* AChRs); test: Patch-clamp recording of ACh-evoked currents from MHb; type: cell-based, mouse; conditions: for Reversibility of inhibition of ACh-evoked currents after washing: 180 μM, washing 13 min ((±)-18-MC) or 10 min ((+)-catharanthine); for IC50: read-out: IC50 (inhibitory potency on ACh-evoked currents), 100 μM ACh puffs, MHb (VI) neurons, single exponential fit
Method in brief: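 Male C57BL/6J mice, 8–24 weeks. Coronal 250 μm slices through the medial habenula, recovered in oxygenated solution at 33 °C for 12 min. Neurons visualised by IR/DIC. Internal solution contained 2 mM QX-314. ACh (100 μM) puffed for 250 ms at 12 psi, with 1 μM atropine in the superfusate. Test compound at 0.07–180 μM; peak amplitudes measured before and after washout. Nonlinear least-squares fit gave IC50.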

hα3β4 AChR = conditions: read-out: IC50 at hα3β4 AChRs; HEK293-hα3β4 cells; ref Arias et al., 2015; cited from earlier work
[2] = ref Zhang et al., 2002; Maissonneuve and Glick, 2003; cited from earlier work
α1β1γδ AChR = test: Selectivity for hα3β4 over α1β1γδ AChRs; type: cell-based, human; conditions: ref Arias et al., 2011
[3] = molecular target: hα3β4 AChR ([3H]ibogaine sites) (Homo sapiens, UniProt P30926+P32297); test: [3H]ibogaine competition binding to hα3β4 AChR membranes from HEK293-hα3β4 cells
[4] = hα7, inhibition of 1.0 μM (±)-epibatidine-induced Ca2+ influx

Sequence of hα7 AChR (P36544 23-502): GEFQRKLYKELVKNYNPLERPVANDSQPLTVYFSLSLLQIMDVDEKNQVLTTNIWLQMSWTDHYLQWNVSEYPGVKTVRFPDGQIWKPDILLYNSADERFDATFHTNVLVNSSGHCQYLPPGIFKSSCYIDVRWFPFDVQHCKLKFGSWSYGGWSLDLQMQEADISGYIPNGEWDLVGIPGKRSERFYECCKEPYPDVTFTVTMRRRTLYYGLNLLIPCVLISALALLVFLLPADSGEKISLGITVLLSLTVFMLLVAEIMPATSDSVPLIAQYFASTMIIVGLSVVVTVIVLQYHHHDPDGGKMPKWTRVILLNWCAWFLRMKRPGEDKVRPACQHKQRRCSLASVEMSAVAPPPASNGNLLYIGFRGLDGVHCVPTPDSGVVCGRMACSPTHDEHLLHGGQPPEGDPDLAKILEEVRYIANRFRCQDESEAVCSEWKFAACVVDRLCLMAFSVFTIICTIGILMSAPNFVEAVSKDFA
Sequence of hα4β2 AChR (P17787 26-502): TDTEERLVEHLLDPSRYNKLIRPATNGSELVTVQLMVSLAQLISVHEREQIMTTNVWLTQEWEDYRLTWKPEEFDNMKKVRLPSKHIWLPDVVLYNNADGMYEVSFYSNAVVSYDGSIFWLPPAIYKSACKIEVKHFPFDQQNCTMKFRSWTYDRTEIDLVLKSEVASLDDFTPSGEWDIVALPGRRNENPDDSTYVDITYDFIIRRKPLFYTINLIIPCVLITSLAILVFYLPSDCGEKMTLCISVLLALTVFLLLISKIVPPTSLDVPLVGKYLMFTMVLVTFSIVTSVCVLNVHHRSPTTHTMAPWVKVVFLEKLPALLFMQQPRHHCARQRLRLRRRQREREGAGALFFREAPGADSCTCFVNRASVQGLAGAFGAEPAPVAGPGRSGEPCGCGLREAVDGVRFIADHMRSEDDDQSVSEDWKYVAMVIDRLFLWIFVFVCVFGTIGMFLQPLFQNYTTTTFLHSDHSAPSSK
Sequence of hα4β2 AChR (P43681 29-627): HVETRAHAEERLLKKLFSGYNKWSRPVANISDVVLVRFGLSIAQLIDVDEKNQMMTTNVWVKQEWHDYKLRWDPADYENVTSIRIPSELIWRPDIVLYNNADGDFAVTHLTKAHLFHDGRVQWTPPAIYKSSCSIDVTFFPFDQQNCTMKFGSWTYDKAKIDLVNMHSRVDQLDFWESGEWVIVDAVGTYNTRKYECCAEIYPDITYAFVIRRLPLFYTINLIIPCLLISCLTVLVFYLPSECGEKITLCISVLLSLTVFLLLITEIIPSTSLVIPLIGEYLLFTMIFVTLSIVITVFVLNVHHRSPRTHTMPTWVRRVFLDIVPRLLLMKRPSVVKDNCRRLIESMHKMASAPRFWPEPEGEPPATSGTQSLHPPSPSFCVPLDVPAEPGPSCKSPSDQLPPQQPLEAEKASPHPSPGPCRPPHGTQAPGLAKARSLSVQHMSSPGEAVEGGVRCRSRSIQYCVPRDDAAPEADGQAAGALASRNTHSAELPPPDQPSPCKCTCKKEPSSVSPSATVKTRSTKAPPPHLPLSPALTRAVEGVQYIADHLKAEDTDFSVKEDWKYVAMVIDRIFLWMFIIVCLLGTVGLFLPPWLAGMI
Sequence of hα3β4 AChR ([3H]ibogaine sites) (P32297 32-505): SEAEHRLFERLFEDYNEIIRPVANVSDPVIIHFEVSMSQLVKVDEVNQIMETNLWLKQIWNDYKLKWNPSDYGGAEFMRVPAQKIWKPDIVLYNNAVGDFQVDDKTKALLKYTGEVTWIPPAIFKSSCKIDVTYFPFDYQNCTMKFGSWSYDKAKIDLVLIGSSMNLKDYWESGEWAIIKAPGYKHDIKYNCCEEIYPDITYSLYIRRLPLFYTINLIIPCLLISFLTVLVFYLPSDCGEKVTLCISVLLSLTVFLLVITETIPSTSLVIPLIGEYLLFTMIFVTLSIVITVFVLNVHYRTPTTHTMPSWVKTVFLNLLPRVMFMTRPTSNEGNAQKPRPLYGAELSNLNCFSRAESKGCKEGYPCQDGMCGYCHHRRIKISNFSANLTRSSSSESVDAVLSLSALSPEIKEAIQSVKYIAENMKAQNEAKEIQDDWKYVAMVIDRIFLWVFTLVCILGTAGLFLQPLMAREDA
Sequence of hα3β4 AChR ([3H]ibogaine sites) (P30926 22-498): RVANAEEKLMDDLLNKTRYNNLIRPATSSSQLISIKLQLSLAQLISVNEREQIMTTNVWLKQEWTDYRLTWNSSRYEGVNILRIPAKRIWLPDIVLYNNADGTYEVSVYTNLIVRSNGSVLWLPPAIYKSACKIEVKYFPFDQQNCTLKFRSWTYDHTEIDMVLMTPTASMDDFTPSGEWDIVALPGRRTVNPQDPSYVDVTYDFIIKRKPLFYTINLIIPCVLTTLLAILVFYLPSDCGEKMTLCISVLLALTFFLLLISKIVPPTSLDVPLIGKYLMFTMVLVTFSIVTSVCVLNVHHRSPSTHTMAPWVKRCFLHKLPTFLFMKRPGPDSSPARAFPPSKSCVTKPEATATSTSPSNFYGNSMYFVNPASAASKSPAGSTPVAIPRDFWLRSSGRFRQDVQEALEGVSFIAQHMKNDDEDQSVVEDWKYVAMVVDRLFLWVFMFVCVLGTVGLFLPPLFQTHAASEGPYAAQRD

12-methoxyibogamine [(−)-ibogaine]
AChR subtypes inhibited in voltage-clamp recordings (α3β4 and α4β2 AChRs): inhibits both α3β4 and α4β2 subtypes

CNCC[C@H]1CC2CN3CCc4c([nH]c5ccccc45)[C@](C(=O)OC)(C2)[C@H]13 (racemic) [(±)-18-MAC, (±)-18-Methylaminocoronaridine]
nH (Hill coefficient) (hα4β2 AChR): 1.40 ± 0.14
hα4β2/hα3β4 IC50 ratio (selectivity) (hα4β2 AChR): 7.9 x-fold
IC50 (hα4β2 AChR): 20.7 ± 3 µM
IC50 (inhibitory potency) (hα7 AChR; GH3-hα7 cells, 5 min pre-incubation, 1.0 μM (±)-epibatidine): No effect

COCCC1CC2CN3CCc4c([nH]c5ccccc45)C(C(=O)OC)(C2)C13.Cl (racemic) [(±)-18-MC, (±)-18-Methoxycoronaridine hydrochloride]
nH (Hill coefficient) (hα4β2 AChR): 1.85 ± 0.17
hα4β2/hα3β4 IC50 ratio (selectivity) (hα4β2 AChR): 4 x-fold and 4.3 x-fold
nH (Hill coefficient) (hα7 AChR; [4]): 2.21 ± 0.50
hα7/hα3β4 IC50 ratio (selectivity) (hα7 AChR): 23.6 x-fold
Reversibility of inhibition of ACh-evoked currents after washing [1]: reversible inhibition
IC50 [1]: 28 ± 6 µM
IC50 (hα3β4 AChR): 1470 ± 210 nM
half-life (metabolism to 18-HC) [2]: ~100 min

Clc1ccc(C2CC3CCC2N3)cn1 (racemic) [(±)-epibatidine, (±)-Epibatidine, reference compound]
EC50 (hα7 AChR; read-out: EC50 (activation potency), agonist-induced Ca2+ influx, GH3-hα7 cells, n = 25): 26 ± 4 nM

CCC1=C[C@@H]2CN3CCc4c([nH]c5ccccc45)[C@@](C(=O)OC)(C2)[C@@H]13 [(+)-Catharanthine, (+)-3,4-didehydrocoronaridine]
nH (Hill coefficient) (hα4β2 AChR): 1.48 ± 0.25
hα4β2/hα3β4 IC50 ratio (selectivity) (hα4β2 AChR): 18.5 x-fold
hα4β2/hα3β4 IC50 ratio (selectivity) (hα4β2 AChR; listed as (+)-catharanthine): 18 x-fold
nH (Hill coefficient) (hα7 AChR; [4]): 1.43 ± 0.20
hα7/hα3β4 IC50 ratio (selectivity) (hα7 AChR): 32.0 x-fold
hα7/hα3β4 IC50 ratio (selectivity) (hα7 AChR; listed as (+)-catharanthine): 32 x-fold
Reversibility of inhibition of ACh-evoked currents after washing [1]: reversible inhibition
IC50 [1]: 27 ± 4 µM
Selectivity for hα3β4 over α1β1γδ AChRs (α1β1γδ AChR): 29 fold
IC50 (hα3β4 AChR): 680 ± 100 nM

CC(NC(C)(C)C)C(=O)c1cccc(Cl)c1 (stereo not shown) [bupropion, bupropion hydrochloride]
nH (Hill coefficient) ([3]; desensitized state [in the presence of (−)-nicotine]): 0.75 ± 0.08
nH (Hill coefficient) ([3]; resting state [no agonist]): 0.72 ± 0.05

(±)-18-hydroxycoronaridine [(±)-18-HC]
nH (Hill coefficient) (hα4β2 AChR): 1.27 ± 0.06
hα4β2/hα3β4 IC50 ratio (selectivity) (hα4β2 AChR): 8.8 x-fold
IC50 (hα4β2 AChR): 24.8 ± 1.2 µM
nH (Hill coefficient) (hα7 AChR): 1.64 ± 0.20
hα7/hα3β4 IC50 ratio (selectivity) (hα7 AChR): 26.1 x-fold
